Assay results published in ChEMBL document CHEMBL3244066, “Inhibition of histidine decarboxylase. Derivatives of histidine” (J Med Chem, 1977).
Peptide text beside a SMILES is read from it.

These compounds were tested against T1, Histidine decarboxylase (Rattus norvegicus) (UniProt P16453) (assay: Inhibition of histidine decarboxylase in Sprague-Dawley rat stomach assessed as decrease in 14CO2 production using L-histidine-carboxyl-14C as substrate at 0.13 mM by scintillation counting analysis).
T1 sequence (whole entry): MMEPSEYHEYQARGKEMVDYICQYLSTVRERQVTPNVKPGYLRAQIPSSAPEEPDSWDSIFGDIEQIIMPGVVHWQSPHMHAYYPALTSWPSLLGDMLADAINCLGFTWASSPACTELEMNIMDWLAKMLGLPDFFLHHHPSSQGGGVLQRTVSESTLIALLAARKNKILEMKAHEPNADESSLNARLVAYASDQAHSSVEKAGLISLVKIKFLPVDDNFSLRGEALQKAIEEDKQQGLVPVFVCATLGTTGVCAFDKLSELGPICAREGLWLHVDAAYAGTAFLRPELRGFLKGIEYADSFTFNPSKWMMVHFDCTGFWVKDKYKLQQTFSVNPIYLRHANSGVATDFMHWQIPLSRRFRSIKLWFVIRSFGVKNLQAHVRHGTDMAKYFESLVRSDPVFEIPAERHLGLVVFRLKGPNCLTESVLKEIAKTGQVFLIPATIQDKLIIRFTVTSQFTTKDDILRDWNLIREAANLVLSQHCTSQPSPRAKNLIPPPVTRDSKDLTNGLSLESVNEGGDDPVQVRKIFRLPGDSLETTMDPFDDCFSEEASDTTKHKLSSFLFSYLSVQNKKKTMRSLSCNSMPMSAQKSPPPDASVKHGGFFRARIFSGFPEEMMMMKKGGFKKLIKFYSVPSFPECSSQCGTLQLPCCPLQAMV
Procedure, shortened: (§1)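 Enzyme from rat stomach: homogenized in 0.1 M K phosphate–0.1 mM pyridoxal phosphate, pH 6.9, at 0–4 °C. Then 39 000g and 100 000g spins and a 20–45% ammonium sulfate cut. Assayed in triplicate with 0.05 M K phosphate, pH 6.9, 0.03 mM PLP and 0.24 mM L-histidine-carboxyl-14C (final) for 30 min at 37 °C. Inhibitors were fresh in water, generally 0.1 mM. HCl-released 14CO2 was trapped on Hyamine paper for 1 h and counted. % inhibition was taken after blank subtraction.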

Row | inhibition | Structure (SMILES)
1 | 9% | O=C(O)CCc1c[nH]cn1
2 | 0% | O=C(O)[C@@H](O)Cc1c[nH]cn1

Each compound was assayed against T1, Histidine decarboxylase (Rattus norvegicus) (assay: Inhibition of histidine decarboxylase in Sprague-Dawley rat stomach assessed as decrease in 14CO2 production using L-histidine-carboxyl-14C as substrate at 0.012 mM by scintillation counting analysis).
Procedure, shortened: as §1

Row | inhibition | Structure (SMILES)
3 | 50% | CCOC(=O)[C@@H](N)Cc1c[nH]cn1

Each compound was assayed against T1, Histidine decarboxylase (Rattus norvegicus) (assay: Inhibition of histidine decarboxylase in Sprague-Dawley rat stomach assessed as decrease in 14CO2 production using L-histidine-carboxyl-14C as substrate at 0.10 mM by scintillation counting analysis).
Procedure, shortened: as §1

Row | Structure (SMILES) | inhibition
4 | COC(=O)[C@@H](N)Cc1nc[nH]c1[N+](=O)[O-] | 3%
5 | C[n+]1c[nH]cc1C[C@H](N)C(=O)O | 0%
6 | Cn1cnc(C[C@H](N)C(=O)O)c1 | 0%
7 | N[C@@H](Cc1cnc[nH]1)C(=O)NO | 14%
8 | N[C@@H](Cc1nc[nH]c1[N+](=O)[O-])C(=O)O | 0%
9 | N[C@@H](Cc1c[nH]cn1)C(=O)NCC(=O)O (H-His-Gly-OH) | 0%
10 | CCCOC(=O)C(N)Cc1c[nH]cn1 (racemic) | 22%
11 | CCOC(=O)C(Cc1c[nH]cn1)(c1ccccc1)[N+](=O)[O-] (racemic) | 22%
12 | CNC(=O)C(N)Cc1c[nH]cn1 (racemic) | 0%
13 | Cc1nc(CC(N)C(=O)O)c[nH]1 (racemic) | 0%
14 | O=C(O)C(Br)Cc1cnc[nH]1 (racemic) | 13%

Results, then the compound that gave them:

Row | inhibition | Structure (SMILES)
15 | 10% | COC(=O)CCc1c[nH]cn1
16 | 19% | C[C@](N)(Cc1c[nH]cn1)C(=O)O
17 | 32% | CCCC(Cc1c[nH]cn1)(C(=O)OC)[N+](=O)[O-] (racemic)
18 | 2% | CCCC(N)(Cc1c[nH]cn1)C(=O)OC (racemic)
19 | 24% | CCCCC(Cc1c[nH]cn1)(C(=O)OC)[N+](=O)[O-] (racemic)
20 | 3% | CCCCC(N)(Cc1c[nH]cn1)C(=O)O (racemic)
21 | 0% | CCCCC(N)(Cc1c[nH]cn1)C(=O)OC (racemic)
22 | 62% | CCCCOC(=O)C(N)Cc1c[nH]cn1 (racemic)
23 | 5% | CCOC(=O)C(CC)(Cc1c[nH]cn1)[N+](=O)[O-] (racemic)
24 | 13% | CCOC(=O)C(N)(CC)Cc1c[nH]cn1 (racemic)
25 | 25% | COC(=O)C(C)(Cc1c[nH]cn1)[N+](=O)[O-] (racemic)
26 | 3% | COC(=O)C(C)(N)Cc1c[nH]cn1 (racemic)

What follows are compounds tested against T1, Histidine decarboxylase (Rattus norvegicus) (assay: Inhibition of histidine decarboxylase in Sprague-Dawley rat stomach assessed as decrease in 14CO2 production using L-histidine-carboxyl-14C as substrate at 0.50 mM by scintillation counting analysis).
Procedure, shortened: as §1

Row | inhibition | Structure (SMILES)
27 | 0% | CC(=O)N[C@@H](Cc1c[nH]cn1)C(=O)O

What follows are compounds tested against T2, Histidine decarboxylase (Rattus norvegicus, UniProt P16453) (assay: Inhibition of histidine decarboxylase in Sprague-Dawley rat stomach assessed as decrease in 14CO2 production using L-histidine-carboxyl-14C as substrate by Dixon plot analysis).
T2 sequence (P16453 whole entry): T1 sequence (whole entry)
Procedure, shortened: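 Ki from a Dixon plot of reciprocal activity versus inhibitor concentration. Used the ammonium sulfate–fractionated rat stomach extract, 0.24 mM L-histidine-carboxyl-14C, 0.03 mM PLP, pH 6.9 phosphate, 30 min at 37 °C, and Hyamine trapping of 14CO2 with scintillation counting. Inhibitor was run in duplicate at four concentrations from 1 to 50 μM.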

Row | Ki | Structure (SMILES)
28 | 1800 nM | COC(=O)[C@@H](N)Cc1c[nH]cn1

These compounds were tested against T1, Histidine decarboxylase (Rattus norvegicus) (assay: Inhibition of histidine decarboxylase in Sprague-Dawley rat stomach assessed as decrease in 14CO2 production using L-histidine-carboxyl-14C as substrate at 0.32 mM by scintillation counting analysis).
Procedure, shortened: as §1

Row | inhibition | Structure (SMILES)
29 | 50% | C[C@](N)(Cc1c[nH]cn1)C(=O)O

These compounds were tested against T1, Histidine decarboxylase (Rattus norvegicus) (assay: Inhibition of histidine decarboxylase in Sprague-Dawley rat stomach assessed as decrease in 14CO2 production using L-histidine-carboxyl-14C as substrate at 0.004 mM by scintillation counting analysis).
Procedure, shortened: as §1

Row | inhibition | Structure (SMILES)
30 | 50% | COC(=O)[C@@H](N)Cc1c[nH]cn1
